Data set [1] relates to MCF7. The experiment in a line: In vitro cytotoxic concentration required to reduce MCF-7 cell growth by 50%. Type of data set: functional. The following applies: Homo sapiens. The method in brief:
(§1)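 MCF-7 cells kept in RPMI 1640 with 10% heat-inactivated FBS, penicillin and streptomycin; 5×10^4 to 6×10^4 cells per well dosed with compound in PBS at final 0.001, 0.01, 0.1, 1, 10 and 100 µM; 48 h at 37 °C, 10% CO2. Brief trypsin release, viable cells counted by trypan blue exclusion; triplicate, untreated wells as control. CC50 = concentration giving 50% growth reduction versus control.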

The nature of data set [2]: Partition coefficient (logP). The data set is classed as physicochemical. The following applies: octanol/water. In outline: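 Octanol and water pre-equilibrated (shaken 6 h, stood overnight); ~0.5 mg compound added, shaken 1 h at room temperature, centrifuged 1 h at 1000 rpm, left 30 h to equilibrate. Each phase read by UV absorbance, concentration from extinction coefficients via Beer-Lambert using standard curves over 2-300 µM. Duplicate or triplicate; mean of two values within 15%.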

In data set [3] the test system is CCRF-CEM. The data set can be described thus: Cytotoxic activity against CEM cell lines. Type of data set: functional, Homo sapiens.
Data set [4] relates to MCF7. The experiment in a line: Cytotoxic activity against MCF-7 cell lines. The data set is classed as functional, Homo sapiens. In outline: as §1
In data set [5] the test system is CCRF-CEM. The experiment in a line: Tested for intracellular levels of AZT phosphate against CEM cell lines. Type of data set: functional, Homo sapiens. The method in brief:
(§2)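 About 1.5×10^6 MCF-7 or 3×10^6 CEM cells exposed to 100 µM compound for 17 h, then medium removed. Phosphorylated fractions (phosphates plus phosphoramidate) dephosphorylated with potato acid phosphatase in potassium hydrogen phthalate buffer, 4 h at 37 °C, dried, reconstituted in FPIA buffer; AZT quantified by RIA and phosphorylated amounts extrapolated. Reported as pmol per million cells.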

In data set [6] the test system is MCF7. The experiment in a line: Tested for intracellular levels of AZT phosphate against MCF-7 cell lines. Type of data set: functional, Homo sapiens. In outline: as §2
Data set [7] has as its system MCF7. The experiment in a line: Tested for intracellular levels of phosphoramidate against MCF-7 cell lines. Type of data set: functional, Homo sapiens. The method in brief:
as §2

In data set [8] the test system is CCRF-CEM. The experiment in a line: Tested for intracellular levels of phosphoramidate against CEM cell lines. The data set is classed as functional, Homo sapiens. The method in brief:
as §2

Results on 23 compounds are retold here after ChEMBL document CHEMBL1133735, “Synthesis, in vitro anti-breast cancer activity, and intracellular decomposition of amino acid methyl ester and alkyl amide phosphoramidate monoesters of 3'-azido-3'-deoxythymidine (AZT)” (J Med Chem, 2000).

As for `CNC(=O)[C@H](C)NP(=O)(O)OC[C@H]1OC(n2cc(C)c(=O)[nH]c2=O)C[C@H]1N=[N+]=[N-]` (stereo not given in full), in the data set on MCF7 [1], the CC50 is > 100 µM. In addition, in data set [2], the logP is -1.21.

With `CNC(=O)[C@H](Cc1ccc(O)cc1)NP(=O)(O)OC[C@H]1OC(n2cc(C)c(=O)[nH]c2=O)C[C@H]1N=[N+]=[N-]` (stereo not given in full), in the data set on MCF7 [1], the CC50 is > 100 µM. Further, in data set [2], the logP is -1.38.

Take `CNC(=O)[C@@H](Cc1c[nH]c2ccccc12)NP(=O)(O)OC[C@H]1OC(n2cc(C)c(=O)[nH]c2=O)C[C@H]1N=[N+]=[N-]` (stereo not given in full): the CC50 with MCF7 [1] is > 100 µM. In addition, in data set [2], the logP is -1.89.

`CNC(=O)[C@H](Cc1c[nH]c2ccccc12)NP(=O)(O)OC[C@H]1OC(n2cc(C)c(=O)[nH]c2=O)C[C@H]1N=[N+]=[N-]` (stereo not given in full) displayed a CC50 in the data set on MCF7 [1] of 0.016 µM. Moreover, the logP in data set [2] is -1.38.

On to `Cc1cn(C2C[C@@H](N=[N+]=[N-])[C@@H](COP(=O)(O)N[C@@H](Cc3c[nH]c4ccccc34)C(=O)NC3CC3)O2)c(=O)[nH]c1=O` (stereo not given in full), for which the CC50 in the data set with MCF7 [1] is 90 µM. The logP in data set [2] is -1.39.

As for `COC(=O)[C@H](Cc1c[nH]c2ccccc12)NP(=O)(O)OC[C@H]1O[C@@H](n2cc(C)c(=O)[nH]c2=O)C[C@@H]1N=[N+]=[N-]`, half-maximal cytotoxicity in the data set with MCF7 [1] (CC50) was put at 0.059 µM. In addition, the Cytotoxicity is >100 µM in the data set with CCRF-CEM [3] and 0.059 µM in the data set with MCF7 [4]. The Amount with CCRF-CEM [5] is on record as 115.8 pM (10e6*cells)-1; with MCF7 [6] it was 196.5 pM (10e6*cells)-1; in the data set with MCF7 [7], 213.6 pM (10e6*cells)-1; in the data set on CCRF-CEM [8], 14.6 pM (10e6*cells)-1. Further, the logP in data set [2] is -0.686.

On to `COC(=O)[C@@H](Cc1c[nH]c2ccccc12)NP(=O)(O)OC[C@H]1O[C@@H](n2cc(C)c(=O)[nH]c2=O)C[C@@H]1N=[N+]=[N-]`, for which the CC50 in the data set with MCF7 [1] is > 100 µM. Besides, the logP in data set [2] is -1.36.

For `CCNC(=O)[C@H](Cc1c[nH]c2ccccc12)NP(=O)(O)OC[C@H]1OC(n2cc(C)c(=O)[nH]c2=O)C[C@H]1N=[N+]=[N-]` (stereo not given in full), the CC50 in the data set with MCF7 [1] is > 100 µM. In data set [2], the logP was -1.53.

Consider `CNC(=O)[C@@H](Cc1ccccc1)NP(=O)(O)OC[C@H]1OC(n2cc(C)c(=O)[nH]c2=O)C[C@H]1N=[N+]=[N-]` (stereo not given in full), for which the CC50 in the data set on MCF7 [1] is > 100 µM. In data set [2], the log partition coefficient (logP) is -1.7.

Consider `Cc1cn([C@H]2C[C@H](N=[N+]=[N-])[C@@H](CO)O2)c(=O)[nH]c1=O` [ZIDOVUDINE], for which the Cytotoxicity in the data set with CCRF-CEM [3] turned out to be 14.3 µM; in the data set with MCF7 [4], 0.008 µM. Moreover, the Amount in the data set on CCRF-CEM [5] is given as 810.9 pM (10e6*cells)-1; in the data set with MCF7 [6], 2658.4 pM (10e6*cells)-1.

Turning to `Cc1cn(C2C[C@@H](N=[N+]=[N-])[C@@H](COP(=O)(O)N[C@@H](Cc3c[nH]c4ccccc34)C(=O)NC3CCCCC3)O2)c(=O)[nH]c1=O` (stereo not given in full), the 50% cytotoxic concentration (CC50) with MCF7 [1] amounted to 16 µM. For the same compound, the logP in data set [2] was -0.914.

In the case of `COC(=O)[C@H](CC(C)C)NP(=O)(O)OC[C@H]1OC(n2cc(C)c(=O)[nH]c2=O)C[C@H]1N=[N+]=[N-]` (stereo not given in full), the CC50 with MCF7 [1] was > 100 µM. In addition, the logP in data set [2] is -1.5.

In the case of `COC(=O)CNP(=O)(O)OC[C@H]1OC(n2cc(C)c(=O)[nH]c2=O)C[C@H]1N=[N+]=[N-]` (stereo not given in full), the half-maximal cytotoxic concentration (CC50) in the data set with MCF7 [1] is > 100 µM. Moreover, the logP in data set [2] is -1.24.

As for `CNC(=O)[C@H](CC(C)C)NP(=O)(O)OC[C@H]1OC(n2cc(C)c(=O)[nH]c2=O)C[C@H]1N=[N+]=[N-]` (stereo not given in full), in the data set on MCF7 [1], the CC50 was > 100 µM. In data set [2], the logP was -1.52.

With `CNC(=O)[C@@H](NP(=O)(O)OC[C@H]1OC(n2cc(C)c(=O)[nH]c2=O)C[C@H]1N=[N+]=[N-])C(C)C` (stereo not given in full), half-maximal cytotoxicity in the data set on MCF7 [1] (CC50) was put at 2.2 µM. Also, the logP in data set [2] is -1.64.

`COC(=O)[C@H](Cc1ccc(O)cc1)NP(=O)(O)OC[C@H]1OC(n2cc(C)c(=O)[nH]c2=O)C[C@H]1N=[N+]=[N-]` (stereo not given in full): in the data set with MCF7 [1], the CC50 was 10 µM. Further, the log partition coefficient (logP) in data set [2] is -1.59.

The compound `COC(=O)[C@H](C)NP(=O)(O)OC[C@H]1OC(n2cc(C)c(=O)[nH]c2=O)C[C@H]1N=[N+]=[N-]` (stereo not given in full) yielded a CC50 in the data set with MCF7 [1] of 5.8 µM. For the same compound, in data set [2], the logP was -1.25.

In turn, `CNC(=O)CNP(=O)(O)OC[C@H]1O[C@@H](n2cc(C)c(=O)[nH]c2=O)C[C@@H]1N=[N+]=[N-]` returned a CC50 in the data set with MCF7 [1] of 5 µM. Moreover, the logP in data set [2] is -1.15.

Take `COC(=O)[C@@H](Cc1ccccc1)NP(=O)(O)OC[C@H]1O[C@@H](n2cc(C)c(=O)[nH]c2=O)C[C@@H]1N=[N+]=[N-]`: the CC50 in the data set on MCF7 [1] is > 100 µM. The lipophilicity (logP) in data set [2] is -1.33.

In the data set on MCF7 [1], `CNC(=O)[C@H](Cc1ccccc1)NP(=O)(O)OC[C@H]1OC(n2cc(C)c(=O)[nH]c2=O)C[C@H]1N=[N+]=[N-]` (stereo not given in full) registered a CC50 of 1.4 µM. Further, the logP in data set [2] is -1.49.

Turning to `Cc1cn(C2C[C@@H](N=[N+]=[N-])[C@@H](COP(=O)(O)N[C@@H](Cc3c[nH]c4ccccc34)C(=O)NC(C)C)O2)c(=O)[nH]c1=O` (stereo not given in full), the CC50 in the data set on MCF7 [1] is > 100 µM. The logP in data set [2] is -1.3.

In the data set with MCF7 [1], `COC(=O)[C@@H](NP(=O)(O)OC[C@H]1OC(n2cc(C)c(=O)[nH]c2=O)C[C@H]1N=[N+]=[N-])C(C)C` (stereo not given in full) yielded a half-maximal cytotoxic concentration (CC50) of 6 µM. In addition, the logP in data set [2] is -1.56.

Consider `COC(=O)[C@H](Cc1ccccc1)NP(=O)(O)OC[C@H]1O[C@@H](n2cc(C)c(=O)[nH]c2=O)C[C@@H]1N=[N+]=[N-]`, for which the midpoint of cytotoxicity in the data set on MCF7 [1], the CC50, lay at 0.4 µM. The Cytotoxicity was >100 µM in the data set on CCRF-CEM [3] and 0.4 µM with MCF7 [4]. Moreover, the Amount is recorded as 120.7 pM (10e6*cells)-1 in the data set with CCRF-CEM [5], 221 pM (10e6*cells)-1 in the data set with MCF7 [6], 295 pM (10e6*cells)-1 in the data set with MCF7 [7] and 7.8 pM (10e6*cells)-1 in the data set with CCRF-CEM [8]. The logP in data set [2] was -1.84.
